For assay [1], the species on record is Homo sapiens. The assay is described as follows: Selectivity ratio of Ki for human adenosine A2A receptor to Ki for human adenosine A3.
The target of assay [2] is T1, Adenosine receptor A3 (Homo sapiens, UniProt P0DMS8).
T1 sequence (P0DMS8 whole entry): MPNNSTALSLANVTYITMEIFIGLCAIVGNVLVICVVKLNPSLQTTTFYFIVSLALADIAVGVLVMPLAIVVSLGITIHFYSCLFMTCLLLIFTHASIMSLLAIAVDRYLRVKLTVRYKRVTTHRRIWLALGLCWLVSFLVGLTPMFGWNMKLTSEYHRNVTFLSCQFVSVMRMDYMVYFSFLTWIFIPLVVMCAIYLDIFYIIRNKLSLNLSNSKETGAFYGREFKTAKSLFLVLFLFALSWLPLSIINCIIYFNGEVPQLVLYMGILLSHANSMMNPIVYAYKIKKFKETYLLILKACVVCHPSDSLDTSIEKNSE
The assay is described as follows: Displacement of [3H]NECA from human cloned adenosine A3 receptor expressed in CHO cells. Format: cell-based. On the technique in general: In a radioligand displacement assay an active substance lowers the binding of a labelled ligand.

In assay [3] the target is T2, Adenosine receptor A2b (Homo sapiens, UniProt P29275).
T2 sequence (P29275 whole entry): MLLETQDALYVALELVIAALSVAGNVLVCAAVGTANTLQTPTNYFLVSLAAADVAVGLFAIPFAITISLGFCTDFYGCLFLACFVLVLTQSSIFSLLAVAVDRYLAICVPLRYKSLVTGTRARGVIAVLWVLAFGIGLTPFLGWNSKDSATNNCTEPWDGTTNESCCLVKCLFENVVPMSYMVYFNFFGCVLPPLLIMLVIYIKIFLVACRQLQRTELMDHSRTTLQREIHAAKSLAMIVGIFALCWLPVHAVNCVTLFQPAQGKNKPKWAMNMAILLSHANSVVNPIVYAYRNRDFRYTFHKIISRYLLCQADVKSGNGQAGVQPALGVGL
The assay is described as follows: Antagonist activity at human cloned adenosine A2b receptor expressed in CHO cells assessed as inhibition of NECA-stimulated cAMP accumulation. It is filed as functional, cell-based. Put shortly: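 Membranes from CHO cells with hA2B receptor, prepared by a single 30 min spin at 54000g and resuspended in 50 mM Tris/HCl pH 7.4, used fresh. Antagonist inhibition of NECA-stimulated adenylyl cyclase gave IC50 by Hill fit; Ki from Cheng–Prusoff.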

In assay [4] the target is Adenosine receptors; A1 & A3 (Homo sapiens) (UniProt P30542+P0DMS8). The assay is described as follows: Selectivity ratio of Ki for human adenosine A1 receptor to Ki for human adenosine A3.
Assay [5] has as its target T3, Adenosine receptor A1 (Homo sapiens, UniProt P30542).
T3 sequence (P30542 whole entry): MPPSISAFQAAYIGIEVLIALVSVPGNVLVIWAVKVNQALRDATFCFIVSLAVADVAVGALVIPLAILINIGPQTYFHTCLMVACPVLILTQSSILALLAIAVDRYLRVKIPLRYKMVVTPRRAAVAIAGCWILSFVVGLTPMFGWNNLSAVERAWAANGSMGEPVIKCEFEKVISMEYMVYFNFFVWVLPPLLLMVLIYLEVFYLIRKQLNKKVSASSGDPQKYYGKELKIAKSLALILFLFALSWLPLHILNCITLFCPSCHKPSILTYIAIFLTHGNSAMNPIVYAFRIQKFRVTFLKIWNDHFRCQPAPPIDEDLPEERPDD
The assay is described as follows: Displacement of [3H]CCPA from human cloned adenosine A1 receptor expressed in CHO cells. It is filed as cell-based. Put shortly:
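CHO membranes with hA1 receptor, from 1000g 4 min spin then 100000g 30 min. Incubated 3 h at 25 °C with 1 nM [3H]CCPA, 0.2 U/mL adenosine deaminase, 20 μg protein in 50 mM Tris/HCl pH 7.4 and graded compound. Nonspecific binding with 1 mM theophylline.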

In assay [6] the target is Adenosine receptor A2a (Homo sapiens, UniProt P29274). The assay is described as follows: Displacement of [3H]NECA from human cloned adenosine A2a receptor expressed in CHO cells. It is filed as cell-based. The method, boiled down: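 hA2A-CHO membranes, prepared by two-step centrifugation, were incubated with 30 nM [3H]NECA, 50 μg protein and graded compound under the A1 binding conditions. Nonspecific binding with 100 μM R-PIA.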

SMILES strings stand for the structures.

What is called Ki is a dissociation constant, usually derived from enzyme kinetics or from competition with a known ligand.

Adenosine receptor A2a, sequence (P29274 whole entry): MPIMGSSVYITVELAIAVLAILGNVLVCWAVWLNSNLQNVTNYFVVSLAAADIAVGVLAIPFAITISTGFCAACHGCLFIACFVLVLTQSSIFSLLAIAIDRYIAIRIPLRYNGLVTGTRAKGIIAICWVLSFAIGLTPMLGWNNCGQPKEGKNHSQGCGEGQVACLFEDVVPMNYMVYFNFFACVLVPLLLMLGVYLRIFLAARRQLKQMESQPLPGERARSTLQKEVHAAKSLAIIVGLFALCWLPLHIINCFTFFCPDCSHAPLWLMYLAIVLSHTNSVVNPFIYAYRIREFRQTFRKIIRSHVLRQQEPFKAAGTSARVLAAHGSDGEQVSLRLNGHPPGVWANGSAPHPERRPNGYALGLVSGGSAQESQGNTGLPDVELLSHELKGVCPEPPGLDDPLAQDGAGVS

Regarding `Nc1nc2nn(CCc3ccccc3)cc2c2nc(-c3ccc(Br)cc3)nn12`, the Ratio Ki in assay [1] is more than 136; in assay [4], 2.25. Also, the inhibitory constant (Ki) was 221 nM in assay [2], more than 10000 nM in assay [3], 498 nM in assay [5] and more than 30000 nM in assay [6].
As to `Cn1cc2c(nc(NC(=O)c3ccccc3)n3nc(-c4ccccc4)nc23)n1`, the Ratio Ki in assay [1] turned out to be 64.8; in assay [4], 124. The Ki is 5 nM in assay [2], more than 10000 nM in assay [3], 622 nM in assay [5] and 324 nM in assay [6].
For the compound `Cn1cc2c(nc(NC(=O)Cc3ccccc3)n3nc(-c4ccc(Cl)cc4)nc23)n1`, the Ratio Ki in assay [1] is 33500; in assay [4], 19600. Besides, the Ki is 0.248 nM in assay [2], more than 10000 nM in assay [3], 4850 nM in assay [5] and 8320 nM in assay [6].
Consider `Cn1cc2c(nc(N)n3nc(-c4ccc(F)cc4)nc23)n1`, for which the Ratio Ki in assay [1] was found to be 11.3; in assay [4], 32.2. In addition, the inhibition constant Ki was 31.4 nM in assay [2], more than 10000 nM in assay [3], 1010 nM in assay [5] and 355 nM in assay [6].
Turning to `Cn1cc2c(nc(N)n3nc(-c4ccc([N+](=O)[O-])cc4)nc23)n1`, the results for the Ratio Ki in assay [1] and in assay [4] were more than 15.3 and more than 458, respectively. Besides, the Ki in assay [2] was 655 nM; in assay [3], more than 10000 nM; in assay [5], more than 300000 nM; in assay [6] it was more than 10000 nM.

(Values after ChEMBL document CHEMBL1156179 (J Med Chem, 2010).)
